Assay results: ChEMBL document CHEMBL1123192 (J Med Chem, 1986)
Values belong to the molecule of their own block, whether it stands above or below them.

Assays:
Rattus norvegicus [1] = experiment: Maximal change in heart rate (HR) measured as pretreatment value at dose of 10 mg/kg in SHR; format: functional
Summary of the method: (§1)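 Spontaneously hypertensive rats; test agent dissolved or dispersed in 0.5% methylcellulose and given by gastric gavage at 5 mL/kg after a 1-h equilibration. Doses ranged from 1 to 100 mg/kg, with 4–8 animals per dose. MABP and HR were monitored for 4 h. Pretreatment values and maximal % change were recorded, and maximal changes were compared with vehicle by Dunnett's t test.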

Rattus norvegicus [2] = experiment: TMaximal change in heart rate (HR) measured as pretreatment value at dose of 5 mg/kg in SHR; format: functional; summary of the method: as §1
Rattus norvegicus [3] = experiment: Maximal change in mean arterial blood pressure (MABP) measured as pretreatment value at dose of 10 mg/kg in SHR; format: functional; summary of the method: as §1
Rattus norvegicus [4] = experiment: Maximal change in mean arterial blood pressure (MABP) measured as % change from pretreatment value at dose of 25 mg/kg; format: functional; summary of the method: as §1
Rattus norvegicus [5] = experiment: Maximal change in heart rate (HR) measured as % change from pretreatment value at dose of 25 mg/kg in SHR; format: functional; summary of the method: as §1
Rattus norvegicus [6] = experiment: Maximal change in mean arterial blood pressure (MABP) measured as pretreatment value at dose of 25 mg/kg in SHR; format: functional; summary of the method: as §1
Rattus norvegicus [7] = experiment: Maximal change in mean arterial blood pressure (MABP) measured as % change from pretreatment value at dose of 5 mg/kg in SHR; format: functional; summary of the method: as §1
[8] = molecular target: Beta-1 adrenergic receptor (Cavia porcellus) (UniProt B0FL73); experiment: Beta-1 adrenergic receptor ISA (intrinsic sympathomimetic activity)using the guinea pig right atria was measured as % increase of positive chronotropic effect (basal spontaneous beating rate) at 1x10E-7 M
Chain of Beta-1 adrenergic receptor (Cavia porcellus) (B0FL73 1-467): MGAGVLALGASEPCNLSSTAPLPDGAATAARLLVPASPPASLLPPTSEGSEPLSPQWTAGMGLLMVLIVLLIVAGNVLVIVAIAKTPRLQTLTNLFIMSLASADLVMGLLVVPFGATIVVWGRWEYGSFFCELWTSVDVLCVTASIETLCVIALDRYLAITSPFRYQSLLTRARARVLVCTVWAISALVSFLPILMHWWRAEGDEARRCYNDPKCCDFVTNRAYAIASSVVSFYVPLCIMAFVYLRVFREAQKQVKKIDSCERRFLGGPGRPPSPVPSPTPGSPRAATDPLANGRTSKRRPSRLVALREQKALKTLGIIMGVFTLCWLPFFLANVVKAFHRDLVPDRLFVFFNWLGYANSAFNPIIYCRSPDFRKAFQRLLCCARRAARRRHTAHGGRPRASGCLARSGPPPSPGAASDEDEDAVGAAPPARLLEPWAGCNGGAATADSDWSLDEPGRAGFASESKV

Rattus norvegicus [9] = experiment: Maximal change in heart rate (HR) measured as % change from pretreatment value at dose of 10 mg/kg in SHR; format: functional; summary of the method: as §1
Rattus norvegicus [10] = experiment: Maximal change in mean arterial blood pressure (MABP) measured as pretreatment value at dose of 5 mg/kg in SHR; format: functional; summary of the method: as §1
Cavia porcellus [11] = organism: Cavia porcellus; experiment: Beta-2-adrenoceptor ISA (intrinsic sympathomimetic activity)was measured as relaxant effect against a PGF2-alpha contracted guinea pig trachea at 1x10E-5 M; format: functional
Rattus norvegicus [12] = experiment: Maximal change in mean arterial blood pressure (MABP) measured as % change from pretreatment value at dose of 10 mg/kg in SHR; format: functional; summary of the method: as §1
[13] = molecular target: T1, Beta-1 adrenergic receptor (Cavia porcellus, UniProt B0FL73); experiment: The compound was evaluated for the antagonistic activity against beta-1 adrenergic receptor.; format: functional; details: read-out: pA2 (converted)
T1 sequence (B0FL73 whole entry): as the sequence (B0FL73 1-467) above
Summary of the method: (§2)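 Isolated tissue suited to each receptor test, held in 10-mL organ baths of Krebs-Henseleit solution at 37 °C and gassed with 95% O2/5% CO2. Antagonism was judged by how several concentrations of test agent altered a cumulative concentration-response curve to a receptor-specific agonist.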

[14] = molecular target: Beta-2 adrenergic receptor (Cavia porcellus, UniProt Q8K4Z4); experiment: The compound was evaluated for the antagonistic activity against beta-2 adrenergic receptor.; format: functional; details: read-out: pA2 (converted); summary of the method: as §2
Chain of Beta-2 adrenergic receptor (Q8K4Z4 whole entry): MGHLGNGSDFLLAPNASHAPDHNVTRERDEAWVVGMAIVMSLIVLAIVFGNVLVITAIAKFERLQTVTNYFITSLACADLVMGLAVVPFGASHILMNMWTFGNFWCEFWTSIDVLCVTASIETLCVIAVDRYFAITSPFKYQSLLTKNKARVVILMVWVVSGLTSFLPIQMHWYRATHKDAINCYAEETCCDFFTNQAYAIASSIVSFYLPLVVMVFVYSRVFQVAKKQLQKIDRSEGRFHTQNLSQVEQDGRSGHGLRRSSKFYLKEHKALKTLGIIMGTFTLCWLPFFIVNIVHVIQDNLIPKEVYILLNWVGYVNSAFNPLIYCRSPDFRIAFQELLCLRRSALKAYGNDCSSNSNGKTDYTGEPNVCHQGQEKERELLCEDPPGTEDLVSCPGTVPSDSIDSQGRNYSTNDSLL

Rattus norvegicus [15] = experiment: Maximal change in heart rate (HR) measured as pretreatment value at dose of 25 mg/kg in SHR; format: functional; summary of the method: as §1
Rattus norvegicus [16] = experiment: Maximal change in heart rate (HR) measured as % change from pretreatment value at dose of 5 mg/kg in SHR; format: functional; summary of the method: as §1
[17] = molecular target: T2, Adrenergic receptor alpha-2 (Rattus norvegicus, UniProt P22086+P19328+P22909); experiment: The compound was evaluated for the antagonistic activity against alpha-2 adrenergic receptor.; format: functional
T2 sequence (P22086 whole entry): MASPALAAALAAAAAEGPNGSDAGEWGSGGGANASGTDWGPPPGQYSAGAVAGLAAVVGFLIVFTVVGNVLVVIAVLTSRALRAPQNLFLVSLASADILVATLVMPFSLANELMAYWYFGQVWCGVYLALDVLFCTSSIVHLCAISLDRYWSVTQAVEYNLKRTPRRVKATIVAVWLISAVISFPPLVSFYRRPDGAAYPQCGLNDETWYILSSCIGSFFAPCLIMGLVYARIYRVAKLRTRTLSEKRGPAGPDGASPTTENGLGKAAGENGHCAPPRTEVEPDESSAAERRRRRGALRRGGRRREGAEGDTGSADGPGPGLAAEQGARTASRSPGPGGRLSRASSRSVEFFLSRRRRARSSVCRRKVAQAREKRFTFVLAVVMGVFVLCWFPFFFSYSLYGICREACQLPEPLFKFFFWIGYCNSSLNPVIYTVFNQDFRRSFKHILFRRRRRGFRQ
T2 sequence (P19328 whole entry): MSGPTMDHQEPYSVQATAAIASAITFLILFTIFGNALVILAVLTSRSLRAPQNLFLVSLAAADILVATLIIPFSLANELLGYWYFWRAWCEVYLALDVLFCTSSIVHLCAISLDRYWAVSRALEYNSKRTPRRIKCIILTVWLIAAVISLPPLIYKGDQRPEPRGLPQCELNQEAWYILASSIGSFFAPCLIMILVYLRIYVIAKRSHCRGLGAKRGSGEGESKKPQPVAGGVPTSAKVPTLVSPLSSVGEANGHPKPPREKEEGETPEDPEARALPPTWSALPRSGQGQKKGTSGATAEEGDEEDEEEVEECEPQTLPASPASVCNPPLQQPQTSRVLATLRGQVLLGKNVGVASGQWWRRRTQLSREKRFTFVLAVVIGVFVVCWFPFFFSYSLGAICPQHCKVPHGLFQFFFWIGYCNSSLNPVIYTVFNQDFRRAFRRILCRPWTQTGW
T2 sequence (P22909 whole entry): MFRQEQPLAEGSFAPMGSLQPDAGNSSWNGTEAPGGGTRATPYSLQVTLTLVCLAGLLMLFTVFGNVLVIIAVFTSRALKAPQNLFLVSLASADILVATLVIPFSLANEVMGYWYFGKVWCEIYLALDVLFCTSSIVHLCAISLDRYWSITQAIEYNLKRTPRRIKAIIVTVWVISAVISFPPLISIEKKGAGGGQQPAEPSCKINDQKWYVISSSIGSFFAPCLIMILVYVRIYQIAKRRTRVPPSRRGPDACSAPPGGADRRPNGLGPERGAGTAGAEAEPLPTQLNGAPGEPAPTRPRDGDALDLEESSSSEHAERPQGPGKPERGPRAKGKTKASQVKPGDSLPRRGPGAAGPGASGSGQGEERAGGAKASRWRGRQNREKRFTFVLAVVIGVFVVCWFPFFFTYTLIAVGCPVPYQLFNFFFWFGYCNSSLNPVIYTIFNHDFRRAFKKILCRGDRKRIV

Rattus norvegicus [18] = experiment: Maximal change in mean arterial blood pressure (MABP) measured as % change from pretreatment value at dose of 100 mg/kg in SHR; format: functional; summary of the method: as §1
Rattus norvegicus [19] = experiment: Maximal change in heart rate (HR) measured as pretreatment value at dose of 1 mg/kg in SHR; format: functional; summary of the method: as §1
Rattus norvegicus [20] = experiment: Maximal change in mean arterial blood pressure (MABP) measured as pretreatment value at dose of 100 mg/kg in SHR; format: functional; summary of the method: as §1
Rattus norvegicus [21] = experiment: Maximal change in heart rate (HR) measured as pretreatment value at dose of 2.5 mg/kg in SHR; format: functional; summary of the method: as §1
Rattus norvegicus [22] = experiment: Maximal change in heart rate (HR) measured as % change from pretreatment value at dose of 100 mg/kg in SHR; format: functional; summary of the method: as §1
Rattus norvegicus [23] = experiment: Maximal change in heart rate (HR) measured as pretreatment value at dose of 5 mg/kg in SHR; format: functional; summary of the method: as §1
Rattus norvegicus [24] = experiment: Maximal change in heart rate (HR) measured as pretreatment value at dose of 100 mg/kg in SHR; format: functional; summary of the method: as §1
Rattus norvegicus [25] = experiment: Maximal change in mean arterial blood pressure (MABP) measured as % change from pretreatment value at dose of 2.5 mg/kg in SHR; format: functional; summary of the method: as §1
Rattus norvegicus [26] = experiment: Maximal change in heart rate (HR) measured as % change from pretreatment value at dose of 5 mg/kg; format: functional; summary of the method: as §1
Rattus norvegicus [27] = experiment: Maximal change in heart rate (HR) measured as % change from pretreatment value at dose of 1 mg/kg in SHR; format: functional; summary of the method: as §1
Rattus norvegicus [28] = experiment: Maximal change in mean arterial blood pressure (MABP) measured as pretreatment value at dose of 1 mg/kg in SHR; format: functional; summary of the method: as §1
[29] = molecular target: Alpha-1 adrenergic receptor; experiment: The compound was evaluated for the antagonistic activity against alpha-1 adrenergic receptor.; details: read-out: pA2 (converted)
Rattus norvegicus [30] = experiment: Maximal change in heart rate (HR) measured as % change from pretreatment value at dose of 2.5 mg/kg; format: functional; summary of the method: as §1
Rattus norvegicus [31] = experiment: Maximal change in mean arterial blood pressure (MABP) measured as pretreatment value at dose of 2.5 mg/kg in SHR; format: functional; summary of the method: as §1
[32] = molecular target: T1, Beta-1 adrenergic receptor; experiment: The compound was evaluated for the antagonistic activity against beta-1 adrenergic receptor; format: functional; details: read-out: pA2 (converted); summary of the method: as §2
Rattus norvegicus [33] = experiment: Maximal change in mean arterial blood pressure (MABP) measured as % change from pretreatment value at dose of 25 mg/kg in SHR; format: functional; summary of the method: as §1
Rattus norvegicus [34] = experiment: Maximal change in heart rate (HR) measured as % change from pretreatment value at dose of 25 mg/kg; format: functional; summary of the method: as §1
Rattus norvegicus [35] = experiment: Maximal change in mean arterial blood pressure (MABP) measured as % change from pretreatment value at dose of 1 mg/kg in SHR; format: functional; summary of the method: as §1
Cavia porcellus [36] = organism: Cavia porcellus; experiment: Beta-2-adrenoceptor ISA (intrinsic sympathomimetic activity)was measured as relaxant effect against a PGF2-alpha contracted guinea pig trachea at 3x10E -7 M; format: functional

Change [8]: 0% | Kb [13]: 0.0316 µM | Kb [14]: 0.0398 µM | pA2 [17]: < 5
Structure (SMILES): CC(CCc1ccccc1)NCC(O)c1ccc(O)c(C(N)=O)c1 (stereo unspecified) [LABETALOL]
HR (Rattus norvegicus [1]): 457 beats min-1 | HR (Rattus norvegicus [2]): 424 beats min-1 | MABP (Rattus norvegicus [3]): 158 mmHg | Change (Rattus norvegicus [4]): -31% | Change (Rattus norvegicus [5]): -27% | MABP (Rattus norvegicus [6]): 163 mmHg | Change (Rattus norvegicus [7]): -14% | Change (Rattus norvegicus [9]): -23% | MABP (Rattus norvegicus [10]): 161 mmHg | Change (Cavia porcellus [11]): 62% | Change (Rattus norvegicus [12]): -25% | HR (Rattus norvegicus [15]): 437 beats min-1 | Change (Rattus norvegicus [16]): -15%

Kb [29]: 0.251 µM | Kb [14]: 0.0501 µM | Kb [32]: 0.0398 µM | pA2 [17]: 5.4
Structure (SMILES): CC(CCc1ccccc1)NCC(O)c1cc(C(N)=O)c2[nH]ccc2c1 (stereo unspecified)
Change (Rattus norvegicus [18]): -45% | HR (Rattus norvegicus [1]): 430 beats min-1 | MABP (Rattus norvegicus [3]): 166 mmHg | MABP (Rattus norvegicus [6]): 183 mmHg | HR (Rattus norvegicus [19]): 442 beats min-1 | Change (Rattus norvegicus [7]): -32% | Change (Rattus norvegicus [9]): -15% | MABP (Rattus norvegicus [20]): 178 mmHg | HR (Rattus norvegicus [21]): 419 beats min-1 | Change (Rattus norvegicus [22]): -26% | HR (Rattus norvegicus [23]): 439 beats min-1 | HR (Rattus norvegicus [24]): 425 beats min-1 | MABP (Rattus norvegicus [10]): 176 mmHg | Change (Rattus norvegicus [12]): -40% | Change (Rattus norvegicus [25]): -25% | Change (Rattus norvegicus [26]): -12% | Change (Rattus norvegicus [27]): -3% | MABP (Rattus norvegicus [28]): 171 mmHg | Change (Rattus norvegicus [30]): -10% | MABP (Rattus norvegicus [31]): 176 mmHg | HR (Rattus norvegicus [15]): 426 beats min-1 | Change (Rattus norvegicus [33]): -47% | Change (Rattus norvegicus [34]): -18% | Change (Rattus norvegicus [35]): -9% | Change (Cavia porcellus [36]): 89%
